UPR CHOP act = activators of apoptotic CHOP UPR arm, primary screen, cell-based, CHO-CHOP luciferase reporter, luminescence, uHTS; UPR activation; percent of tunicamycin response over DMSO baseline; activation, % at 10 µM; actives 0.34% (n = 330,000); AID 449763, 2010;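 active = at 10 µM dose, activation of 40% or more, normalized to positive control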;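 note: 100% = tunicamycin at 10 µg/mL and 0% = DMSO alone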
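assay system = CHO CHOP reporter cells | amount = 500 CHO-CHOP cells per well | buffer or medium = F12 with 10% FBS | incubation = 16-18 h cell attachment, then 6 h compound exposure, 37 °C | detection = luminescence read with Steady-Glo | read-out = percent activation relative to tunicamycin control | controls = tunicamycin high control, DMSO low control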
XBP1 UPR activ = activators of adaptive XBP1 UPR arm, primary screen, cell-based, CHO-XBP1 luciferase reporter, luminescence, uHTS. activation, % at 20 µM. IRE1-XBP1 UPR activation; percent of tunicamycin response, DMSO as zero. AID 463104, 2010. actives 0.33% (n = 330,000);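 active = versus positive control, 20 µM dose yields 30% or more activation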;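 note: 100% = tunicamycin at 10 µg/mL and 0% = DMSO only wells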
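Signal: luciferase luminescence; Assay system: CHO-XBP1 luciferase reporter cells; Amount: one thousand reporter cells per well; Dosing: 20 µM single concentration, DMSO 1%; Benchmarks: high control tunicamycin 10 µg/mL final, low control DMSO vehicle only; Schedule: 6 h compound exposure at 37 °C, 5% CO2; Evaluation: percent activation relative to tunicamycin reference.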
CSC inhib = cancer stem cell viability inhibitors, primary screen, luminescence; AID 2717, 2010; cancer stem cell-like cells viability; actives 1.1% (n = 300,000); inhibition, % at 7.5 µM; in the data active = inhibition above about 75%; tested in HMLE shEcad cells
Beta apoptosis = inhibitors of cytokine-induced beta cell apoptosis, primary screen, luminescence; actives 0.8% (n = 300,000); INS-1E cytokine-induced death, ATP luminescence, 48 h; percent of positive-control rescue, neutral wells zero; AID 435005, 2010; protection from apoptosis, % (no concentration beside the values);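 active = Every replicate reaches about 75%, or at least half do and their mean reaches it too, limit read from the data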;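 note: 0% = cytokine-treated negative control wells and 100% = positive control rescue; higher means more ATP so stronger rescue from cytokine killing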
SKKanGAS inh = S. pyogenes SKKanGAS growth inhibitors in kanamycin, primary screen, streptokinase expression inhibitor project, SKKanGAS strain, BacTiter-Glo luminescence. actives 1.3% (n = 300,000). 6 h. inhibition, % at 7.5 µM. AID 1662, 2009;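 active = mean replicate score, as percent of positive control median, at least 50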;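 note: strain carries kanamycin resistance gene driven by streptokinase promoter and grows in 40 µg/ml kanamycin; loss of luminescence reflects streptokinase promoter inhibition or plain growth inhibition; 0% = median of DMSO wells and 100% = positive control at its reference dose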
Mdm2 MdmX PPI = inhibitors of human Mdm2-MdmX association, primary screen, cell-based, luminescence, split luciferase, SaOS-2, uHTS | Protein Mdm4 (Homo sapiens) + E3 ubiquitin-protein ligase Mdm2 (Homo sapiens), … | SaOS-2 split-luciferase Mdm2/MdmX complementation | inhibition, % at 8 µM | actives 3% (n = 330,000) | AID 485346, 2010;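 active = inhibition of at least 50% at 8 µM in the primary screen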
Target sequence (O15151 whole entry, looked up): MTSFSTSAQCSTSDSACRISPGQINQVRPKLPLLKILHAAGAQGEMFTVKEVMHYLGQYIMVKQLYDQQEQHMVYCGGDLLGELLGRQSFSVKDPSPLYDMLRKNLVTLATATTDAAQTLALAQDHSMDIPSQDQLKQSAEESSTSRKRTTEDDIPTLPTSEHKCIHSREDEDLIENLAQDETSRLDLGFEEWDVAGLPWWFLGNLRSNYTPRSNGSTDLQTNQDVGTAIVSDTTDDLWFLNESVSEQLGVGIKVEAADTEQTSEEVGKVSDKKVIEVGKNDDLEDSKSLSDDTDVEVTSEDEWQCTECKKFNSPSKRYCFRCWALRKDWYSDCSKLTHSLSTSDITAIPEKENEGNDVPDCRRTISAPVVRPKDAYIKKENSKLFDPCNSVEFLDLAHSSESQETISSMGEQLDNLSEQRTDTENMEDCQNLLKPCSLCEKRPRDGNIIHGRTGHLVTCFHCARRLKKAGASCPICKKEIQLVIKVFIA
Target sequence (Q00987 whole entry, looked up): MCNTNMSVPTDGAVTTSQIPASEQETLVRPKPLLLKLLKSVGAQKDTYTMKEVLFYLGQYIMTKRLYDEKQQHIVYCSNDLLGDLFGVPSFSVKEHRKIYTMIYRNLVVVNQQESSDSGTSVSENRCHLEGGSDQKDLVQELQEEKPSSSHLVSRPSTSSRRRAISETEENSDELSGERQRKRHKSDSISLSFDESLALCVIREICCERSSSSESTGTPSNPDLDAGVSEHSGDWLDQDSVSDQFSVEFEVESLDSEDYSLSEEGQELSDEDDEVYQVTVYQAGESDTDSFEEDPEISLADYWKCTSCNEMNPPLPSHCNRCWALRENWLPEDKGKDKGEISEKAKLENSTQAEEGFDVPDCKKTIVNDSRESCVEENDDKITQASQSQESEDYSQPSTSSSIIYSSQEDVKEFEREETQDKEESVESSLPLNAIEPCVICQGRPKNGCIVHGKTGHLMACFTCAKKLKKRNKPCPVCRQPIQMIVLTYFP
* = called active by the depositor; ? = inconclusive; nt = no result shown. Hits are enriched below; roughly 4.8% of the tested compounds scored in any of these assays.

SMILES	UPR CHOP act	XBP1 UPR activ	CSC inhib	Beta apoptosis	SKKanGAS inh	Mdm2 MdmX PPI
Nc1[nH]nc2nc3ccccc3cc12	-0.6	-0.6	3.1	-4.7	3.1	-4.0
O=c1c(-n2cncn2)c[nH]n1-c1cccc(Cl)n1	-2.2	-3.4	-3.3	5.0	5.8	18.9
Cn1cccc1-c1nc2ccccc2n1Cc1ccccc1	-0.4	-0.8	88.2*	-4.1	-4.5	-8.6
CCc1nnc(NC(=O)CCC(=O)N2CCN(c3cccc(Cl)c3)CC2)s1	4.9	-1.0	-3.4	-2.9	-10.1	4.8
Cc1ccc(-n2c(SCC(=O)Nc3ccc4c5c(cccc35)CC4)nc(O)cc2=O)cc1	-3.7	-3.3	0.7	-8.4	51.6*	13.1
CCOC(=O)c1sc(Nc2nc3ccc(OC)cc3s2)cc1C	1.9	-0.8	-3.1	-6.4	49.7*	-27.7
O=C(c1cccs1)N1CCC(c2nc3c(nnn3Cc3ccccc3Cl)c(=O)[nH]2)CC1	0.6	-0.5	-5.2	nt	51.7*	31.2
CC(C)N(CCC(=O)c1ccc2ccccc2c1)Cc1ccccc1	24.5	-10.5	75.5*	65.4	nt	35.9
Cc1ccccc1N=C(NOCc1ccc(Cl)cc1Cl)c1nonc1N	0.2	0.1	98.0*	5.3	22.0	48.8
CN(C)Cc1nc2ccccc2c(=O)n1Cc1nc(-c2cc3ccccc3o2)cs1	-0.3	-2.5	34.3	2.8	74.0*	-7.3
CC(Nc1nc(-c2ccccc2O)nc2ccccc12)c1ccccc1 (stereo not given)	0.1	-2.9	59.5	7.6	57.9*	37.0
O=C(Nc1cccnc1)c1cccc(-c2cc3ccccc3oc2=O)c1	2.2	0.1	-7.9	6.3	-1.5	-1.5
CCN1C(=O)/C(=C\c2ccncc2)SC1=Nc1ccc(C)c(C)c1	1.6	6.8	84.5*	8.0	13.2	24.7
CCOC(=O)C1=C(C)NC(C)=C(C(=O)OCC)C1/C=C/c1ccccc1OC	5.9	0.4	12.9	-11.0	2.8	47.6
CC(Oc1ccccc1)C(=O)NC1C(=O)N2C1SC(C)(C)C2C(=O)O (stereo not given)	-2.2	-1.2	2.1	3.8	106.0*	2.1
CSc1ccc(S(=O)(=O)N2CCC(C(=O)Nc3ccccc3C(F)(F)F)CC2)cc1	-2.0	-2.3	0.6	0.4	-14.3	-7.7
CCN(CC)c1nc(Nc2ccc([N+](=O)[O-])cc2)nc(N(CC)CC)n1	2.4	-6.3	68.8	14.7	64.9*	39.8
CCCCN1C(=N)N([C@@H](C)CN2CCC[C@H]2CN2C(N)=NC[C@H]2CC(C)C)C[C@H]1[C@H](C)CC	2.0	-2.0	10.9	-0.3	nt	13.8
CN=c1scc(C)n1/N=C/c1ccc(O)cc1	2.9	1.3	2.8	9.5	nt	-98.7
Cc1cccc(Nc2nc(N)nc(CN3CCN(c4ccccc4F)CC3)n2)c1	0.4	0.3	-1.1	-0.8	71.9*	42.2
Cc1ccccc1OCCCc1c(C)n[nH]c1C	3.0	0.2	-12.7	4.1	64.5*	-7.0
O=C(/C=C/c1ccc2c(c1)OCO2)Nc1ccc(Cl)cn1	4.1	-1.8	88.2*	17.3	-11.2	-101.5
Cc1ccc(NCc2ccccc2F)cc1	0.9	2.8	2.7	-2.9	-1.2	10.2
C=CC[C@H](CC(=O)N[C@H](CO)Cc1ccccc1)C(=O)N[C@H](COC(=O)[C@H](CC=C)CC(=O)OC(C)(C)C)Cc1c[nH]c2ccccc12	2.1	-1.6	-6.4	-10.8	nt	8.9
Cc1cc(NC(=O)c2cc(-c3ccc(C)s3)nc3ccccc23)no1	-0.7	-5.7	5.2	2.9	1.1	17.1
SMILES	UPR CHOP act	XBP1 UPR activ	CSC inhib	Beta apoptosis	SKKanGAS inh	Mdm2 MdmX PPI
O=C(COc1ccccc1)Nc1nnc(-c2ccccc2Cl)o1	-0.9	-5.7	3.0	0.7	52.8*	3.0
CC(=O)/C=C/n1c(=S)oc2ccccc21	nt	nt	-1.3	99.6*	3.0	nt
COc1cc(/C=C/C(=O)c2ccc(F)cc2)cc(OC)c1OC	2.1	0.6	8.9	-19.8	-4.0	0.3
CN1CCN(C2Cc3ccccc3Sc3cc(C(F)(F)F)ccc32)CC1 (stereo not given)	2.3	18.2	?	41.0	11.7	49.6
CC1Cc2cc(S(=O)(=O)CCC(=O)NCc3ccco3)ccc2N1C(=O)C1CC1 (stereo not given)	-0.4	0.2	36.3	0.6	-0.6	34.1
CC1(C)S[C@@H]2[C@H](NC(=O)COc3ccccc3)C(=O)N2C1C(=O)OCc1cc2ccccc2n1S(=O)(=O)c1ccccc1 (stereo not given in full)	nt	nt	-13.2	-2.2	77.8*	nt
COc1ccc(C=NNc2ccc([N+](=O)[O-])cc2S(=O)(=O)Nc2ccccc2C(=O)O)cc1OC	-0.5	-2.1	32.9	3.8	nt	-10.4
COc1ccccc1C(=O)NCCC(=O)N1CCN(S(=O)(=O)c2ccc(Cl)cc2)CC1	0.5	0.5	-6.3	2.1	nt	3.7

Screens as filed in PubChem.
